# Experimental data published in article PMC4400215 (Antiviral therapy, 2014).
# Values joined by “and” are separate entries in the source; they are usually repeats but may differ in a detail not shown here. Identical values can stand only once. Like-named read-outs stand apart in the source and are kept apart here.
# Tests used:
# HCV [1] = details: monotherapy, doses of 200 and 500 mg/day; cited from earlier work
# HCV genotype 1 [2] = type: in vivo, Hepatitis C virus; details: 14 days
# Method in brief: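 Reanalysed phase 1 data. Chronically infected patients were randomised 8:2 to oral test compound or placebo for 14 days, and placebo recipients were excluded. HCV RNA was measured in blood drawn at 0, 2, 4, 6, 8, 12, 16, 24, 26, 28, 30, 48 and 52 h, on days 6 and 8 pre- and post-dose, and on day 13.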
# [3] = Two-compartment population PK model fitted to danoprevir plasma concentrations; type: in vivo, patients
# HCV [4] = assay: PK/VK model fitted to HCV RNA kinetics during danoprevir monotherapy; type: in vivo, Hepatitis C virus; details: for minimal effectiveness: at Cmin
# HCV [5] = assay: Varying effectiveness; type: in vivo, Hepatitis C virus; details: VE model
# Method in brief: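 Standard viral kinetic model with constant target cells, fitted to log10 viral load only, without PK data. Effectiveness = Dose/(ED50+Dose)·(1−e^(−kt)), where Dose is the total daily amount. Population mixed-effects fit by maximum likelihood. Per-patient effectiveness was averaged over days 0–2 and 0–14, then over each cohort. First-phase decline = −log10(1−ε).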
# HCV [6] = details: 200 mg tid, multiscale model; cited from earlier work
# HCV [7] = details: in combination with mericitabine, 14 days, no viral breakthrough; cited from earlier work
# HCV genotype 1 [8] = details: cited from earlier work
# [9] = Cohort 5: 300 mg bid, non-responder
# [10] = PK/VK model, Cohort 1: 100 mg bid, TN
# [11] = PK/VK model, Cohort 2: 100 mg tid, TN
# [12] = PK/VK model, Cohort 3: 200 mg bid, TN
# [13] = PK/VK model, Cohort 4: 200 mg tid, TN
# [14] = PK/VK model, Cohort 5: 300 mg bid, non-responder
# [15] = after first intake, 100 mg bid dose
structure (smiles),measurement,setting,value
COc1ccc2c(O[C@@H]3C[C@H]4C(=O)N[C@]5(C(=O)O)C[C@H]5/C=C\CCCCC[C@H](NC(=O)OC5CCCC5)C(=O)N4C3)cc(-c3csc(NC(C)C)n3)nc2c1 [ciluprevir],δ (second phase decline),HCV [1],0.22 to 0.36 day⁻¹
CC(C)(C)OC(=O)N[C@H]1CCCCC/C=C\[C@@H]2C[C@@]2(C(=O)NS(=O)(=O)C2CC2)NC(=O)[C@@H]2C[C@@H](OC(=O)N3Cc4cccc(F)c4C3)CN2C1=O [danoprevir],Total viral decline (median),"HCV genotype 1 [2]; Cohort 1: 100 mg bid, treatment-naïve",2.0 Log10 IU/mL
same,Total viral decline (median),"HCV genotype 1 [2]; Cohort 2: 100 mg tid, TN",2.7 Log10 IU/mL
same,Total viral decline (median),"HCV genotype 1 [2]; Cohort 4: 200 mg tid, TN",3.9 Log10 IU/mL
same,Total viral decline (median),HCV genotype 1 [2]; [9],2.7 Log10 IU/mL
same,Cmax,"[3]; human, plasma, oral",0.00267 to 0.589 µg/mL
same,Vd/F,"[3]; human, plasma, oral",2100 ± 360 L
same,k el,"[3]; human, plasma, oral",0.000283 s⁻¹
same,k21 (backward rate constant between compartments),"[3]; population estimate±standard error, all cohorts",0.81 h⁻¹ and 0.81 ± 0.17 h⁻¹
same,Tlag (post-dose lag-time),"[3]; population estimate±standard error, all cohorts, oral",0.50 h and 0.50 ± 0.057 h
same,Tk0 (time over which danoprevir is absorbed),"[3]; population estimate±standard error, all cohorts, zero-order absorption",0.58 h and 0.58 ± 0.13 h
same,final effectiveness in blocking viral production,HCV [4]; 200 mg tid,99.4%
same,Average effectiveness over the first 2 days of dosing ε2,HCV [4]; [10],0.946
same,Average effectiveness over the full 14-day dosing period ε14,HCV [4]; [10],0.95 and 0.953
same,"Predicted first-phase log decline, i.e. −log10(1−ε2)",HCV [4]; [10],1.27 log10
same,Average effectiveness over the first 2 days of dosing ε2,HCV [4]; [11],0.981
same,Average effectiveness over the full 14-day dosing period ε14,HCV [4]; [11],0.990
same,"Predicted first-phase log decline, i.e. −log10(1−ε2)",HCV [4]; [11],1.72 log10
same,Average effectiveness over the first 2 days of dosing ε2,HCV [4]; [12],0.966
same,Average effectiveness over the full 14-day dosing period ε14,HCV [4]; [12],0.974
same,"Predicted first-phase log decline, i.e. −log10(1−ε2)",HCV [4]; [12],1.47 log10
same,Average effectiveness over the first 2 days of dosing ε2,HCV [4]; [13],0.985
same,Average effectiveness over the full 14-day dosing period ε14,HCV [4]; [13],0.994
same,"Predicted first-phase log decline, i.e. −log10(1−ε2)",HCV [4]; [13],1.83 log10
same,Average effectiveness over the first 2 days of dosing ε2,HCV [4]; [14],0.974
same,Average effectiveness over the full 14-day dosing period ε14,HCV [4]; [14],0.982
same,"Predicted first-phase log decline, i.e. −log10(1−ε2)",HCV [4]; [14],1.58 log10
same,minimal effectiveness,"HCV [4]; PK/VK model, cohort 1 (lowest dose)",0.706
same,minimal effectiveness,"HCV [4]; PK/VK model, cohort 4 (highest dose)",0.877
same,EC50 (plasma concentration at which effectiveness is 0.5 times its maximum),"HCV [4]; PK/VK model, in vivo, h=1, population estimate±standard error",0.0082 ± 0.0024 ng/mL
same,"δ (loss rate of infected cells, slope of second phase decline)","HCV [4]; PK/VK model, population estimate±standard error, all cohorts",0.18 day⁻¹ and 0.18 ± 0.024 day⁻¹
same,time to reach 95% of final effectiveness,HCV [4]; [15],≤ 30 min
same,time to reach 99% of final effectiveness,HCV [4]; [15],≤ 36 min
same,patients showing a rapid second phase (δ > 0.3 d^−1),HCV [4]; all cohorts,30%
same,time to reach 99% of the final effectiveness,"HCV [4]; model prediction, all doses",less than 1 hr
same,Average effectiveness over the first 2 days of dosing ε2,"HCV [5]; Cohort 1: 100 mg bid, TN",0.973
same,Average effectiveness over the full 14-day dosing period ε14,"HCV [5]; Cohort 1: 100 mg bid, TN",0.976
same,"Predicted first-phase log decline, i.e. −log10(1−ε2)","HCV [5]; Cohort 1: 100 mg bid, TN",1.57 log10
same,Average effectiveness over the first 2 days of dosing ε2,"HCV [5]; Cohort 2: 100 mg tid, TN",0.982
same,Average effectiveness over the full 14-day dosing period ε14,"HCV [5]; Cohort 2: 100 mg tid, TN",0.984
same,"Predicted first-phase log decline, i.e. −log10(1−ε2)","HCV [5]; Cohort 2: 100 mg tid, TN",1.74 log10
same,Average effectiveness over the first 2 days of dosing ε2,"HCV [5]; Cohort 3: 200 mg bid, TN",0.985
same,Average effectiveness over the full 14-day dosing period ε14,"HCV [5]; Cohort 3: 200 mg bid, TN",0.988
same,"Predicted first-phase log decline, i.e. −log10(1−ε2)","HCV [5]; Cohort 3: 200 mg bid, TN",1.82 log10
same,Average effectiveness over the first 2 days of dosing ε2,"HCV [5]; Cohort 4: 200 mg tid, TN",0.990
same,Average effectiveness over the full 14-day dosing period ε14,"HCV [5]; Cohort 4: 200 mg tid, TN",0.992
same,"Predicted first-phase log decline, i.e. −log10(1−ε2)","HCV [5]; Cohort 4: 200 mg tid, TN",2.00 log10
same,Average effectiveness over the first 2 days of dosing ε2,HCV [5]; [9],0.990
same,Average effectiveness over the full 14-day dosing period ε14,HCV [5]; [9],0.992
same,"Predicted first-phase log decline, i.e. −log10(1−ε2)",HCV [5]; [9],2.00 log10
same,ED50 (daily dose leading to 50% of the maximal effectiveness),HCV [5]; estimate±standard error,4.85 ± 1.4 mg/day
same,k (rate constant for effectiveness increase),HCV [5]; estimate±standard error,29.1 ± 13.0 day⁻¹ and 29.1 ± 13 day⁻¹
same,δ (loss rate of infected cells),HCV [5]; estimate±standard error,0.184 ± 0.03 day⁻¹
same,final population effectiveness,HCV [5]; highest dose given to treatment-naïve patients (cohort 4),0.992
same,final population effectiveness,HCV [5]; lowest dose (cohort 1),0.976
same,effectiveness in blocking intracellular replication,HCV [6],99.2%
same,enhancement of viral RNA degradation,HCV [6],about 5 fold
same,mean effectiveness on viral secretion,HCV [6],56%
same,viral RNA decline,HCV [7],5 logs
same,cure rates,"HCV genotype 1 [8]; genotype 1, with IFN and ribavirin, boosted with ritonavir",up to 93%
same,cure rates,"HCV genotype 1 [8]; patients infected with genotype 1, in combination with IFN and ribavirin",up to 85%
